Measured values gathered from unrelated publications.
Protocols differ between the studies behind these lines.
Cell line: HeLa
Effect on: cell growth or viability

CC(C)CCOc1cc(C[n+]2cn(CCC(C)C)c3cc(-c4ccccc4)c(-c4ccccc4)cc32)c(OCCC(C)C)c2ccccc12
IC50 (MTT; 24 h): 11.2 µM

C=C[C@]1(C)C=C2CC[C@H]3C(C)(C)CCC[C@]3(C)[C@H]2CC1
IC50 (MTT; 75 h): 130 µM

CNc1cccc(Nc2nc(-c3ccncc3)nc3c2CNCC3)c1
IC50 (MTT): > 100 µM

CC(C)CCn1c[n+](CC(=O)c2cc(OC(C)C)c3ccccc3c2OC(C)C)c2ccccc21
IC50 (MTT; 24 h): 12.9 µM

COc1cccc(-c2cc(NCc3ccc4c(c3)OCO4)nc(N)n2)c1
IC50 (CCK-8; 72 h): 0.188 µM

CCCCCCCCOc1cc(C(=O)C[n+]2cn(CCC(C)C)c3ccccc32)c(OCCCCCCCC)c2ccccc12
IC50 (MTT; 24 h): 14.3 µM

CCCNC(=S)N/N=C/c1cccc2cc3ccccc3nc12
IC50 (MTT; 48 h): 36.2 µM

COc1cccc2c1C(=O)c1c(O)c3c(c(O)c1C2=O)C[C@@](O)(C(=O)CO)C[C@@H]3O[C@H]1C[C@H](N)[C@H](O)[C@H](C)O1
IC50 (MTT): 6.89 µM

CCC(=CCc1c(O)cc2c(c1O)C(=O)C[C@@H](c1ccccc1O)O2)CC
IC50 (MTT; 48 h): 51.3 µM

COc1ccc(NC(=S)N/N=C/c2cccc3cc4ccccc4nc23)cc1
IC50 (MTT; 48 h): 14.8 µM

CCC(=CCc1c(O)cc2c(c1O)C(=O)CC(c1ccc(O)cc1)O2)CC (stereo in doubt)
IC50 (MTT): 19.1 µM

CSc1ccccc1-c1cc(C(N)=O)c2[nH]c3c(c2c1)CC(N)CC3 (centres unmarked)
IC50: 1.46 µM

CC(C)CCOc1cc(C[n+]2c(-c3ccc(F)cc3)n(CCC(C)C)c3ccccc32)c(OCCC(C)C)c2ccccc12
IC50 (MTT; 24 h): 9.4 µM

S=C(N/N=C/c1cccc2cc3ccccc3nc12)Nc1ccccc1
IC50 (MTT; 48 h): 28.3 µM

CN(C)c1ccc(Nc2nc(-c3ccncc3)nc3c2CC(N)CC3)cc1 (centres unmarked)
IC50 (MTT): 38.2 µM

O=Cc1cccc(NC(=O)Cn2cc(COc3ncnc4[nH]cnc34)nn2)c1
IC50 (MTT): 22.1 µM

Cc1cc2c(cc1C)[n+](Cc1cc(OCCC(C)C)c3ccccc3c1OCCC(C)C)cn2CCC(C)C
IC50 (MTT; 24 h): 8.9 µM

COc1cc([C@@H]2c3cc4c(cc3[C@@H](O[C@@H]3O[C@@H]5CO[C@@H](C)O[C@H]5[C@H](O)[C@H]3O)[C@H]3COC(=O)[C@H]23)OCO4)cc(OC)c1O
IC50 (MTT; 48 h): 3.9 µM

COc1cccc2c1C(=O)c1c(O)c3c(c(O)c1C2=O)C[C@@](O)(C(=O)CO)C[C@@H]3O[C@H]1C[C@H](N)[C@H](O)[C@H](C)O1
IC50 (MTT; 75 h): 0.27 µM

CC(C)CCOc1cc(C(=O)C[n+]2ccn(CCC(C)C)c2)c(OCCC(C)C)c2ccccc12
IC50 (MTT; 24 h): 10.1 µM

Cc1ccc(NC(=O)Cn2cc(COc3ncnc4[nH]cnc34)nn2)c(C)c1
IC50 (MTT): 21.4 µM

Cc1n(CCC(C)C)c2ccccc2[n+]1Cc1cc(OCCC(C)C)c2ccccc2c1OCCC(C)C
IC50 (MTT; 24 h): 7.6 µM

CC(C)CNC(=S)N/N=C/c1cccc2cc3ccccc3nc12
IC50 (MTT; 48 h): 25.5 µM

CC(=O)O[C@@]12CO[C@@H]1C[C@H](O)[C@@]1(C)C(=O)[C@H](O)C3=C(C)[C@@H](OC(=O)[C@H](O)[C@@H](NC(=O)OC(C)(C)C)c4ccccc4)C[C@@](O)([C@@H](OC(=O)c4ccccc4)[C@H]21)C3(C)C
IC50 (MTT; 48 h): 60.7 µM

CC(C)CCOc1cc(C[n+]2c(-c3ccccc3)n(CCC(C)C)c3ccccc32)c(OCCC(C)C)c2ccccc12
IC50 (MTT; 24 h): 7.3 µM

COc1cccc2c1C(=O)c1c(O)c3c(c(O)c1C2=O)C[C@@](O)(C(=O)CO)C[C@@H]3O[C@H]1C[C@H](N)[C@H](O)[C@H](C)O1
IC50: 0.03 µM

COc1cccc(Nc2nc(-c3ccncc3)nc3c2CNCC3)c1
IC50 (MTT): 23.2 µM

Cc1cccc(NC(=O)Cn2cc(COc3ncnc4[nH]cnc34)nn2)c1
IC50 (MTT): 28.6 µM

CC(=O)O[C@H]1C(=O)[C@@]2(C)[C@H]([C@H](OC(=O)c3ccccc3)[C@]3(O)C[C@H](OC(=O)[C@H](O)[C@@H](NC(=O)c4ccccc4)c4ccccc4)C(C)=C1C3(C)C)[C@]1(OC(C)=O)CO[C@@H]1C[C@@H]2O
IC50 (MTT; 48 h): 15.8 µM
